Source: ChEMBL document CHEMBL2380254, “Optimization of tocotrienols as antiproliferative and antimigratory leads” (Eur J Med Chem, 2013)

Columns and labels:
[1] = Growth inhibition of human EKVX cells assessed as cell growth at 10 uM after 48 hrs by sulforhodamine B assay; format: functional; conditions: read-out: Activity
Procedure, shortened: (§1)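 NCI-60 single-dose screen at 10 µM: cells in RPMI 1640 with 5% FBS, preincubated 24 h, then exposed 48 h at 37 °C. TCA fixation (16% final for suspension cells), SRB staining, absorbance 515 nm. Percent growth relative to time-zero and untreated control plates; negative values indicate cell kill.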

Malme-3M = test: Growth inhibition of human MALME-3M cells after 48 hrs by sulforhodamine B assay; format: functional
Procedure, shortened: (§2)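 NCI-60 panel cells grown in RPMI 1640 with 5% FBS and 2 mM L-glutamine, seeded at 5000–40,000 cells/well and preincubated 24 h. Five 10-fold dilutions (0.001–100 µM) from DMSO stocks were added for 48 h at 37 °C. Adherent cells were fixed with cold TCA (10% final) for 60 min at 4 °C, stained with 0.4% SRB, and read at 515 nm. GI50 was set where 100×(T−T0)/(C−T0)=50.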

OVCAR-4 = test: Growth inhibition of human OVCAR4 cells assessed as cell growth at 10 uM after 48 hrs by sulforhodamine B assay; format: functional; conditions: OVCAR-4, 48 h, read-out: Activity
Procedure, shortened: (§3)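 Single-dose NCI-60 screen: adherent cells in RPMI 1640 with 5% FBS were exposed to 10 µM for 48 h at 37 °C after a 24 h preincubation. They were fixed in situ with cold TCA (10% final), stained with 0.4% SRB in 1% acetic acid, solubilized in 10 mM Tris base, and read at 515 nm. Percent growth was taken relative to time-zero and control plates.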

UACC-257 [2] = test: Growth inhibition of human UACC257 cells assessed as cell growth at 10 uM after 48 hrs by sulforhodamine B assay; format: functional; conditions: UACC-257, 48 h, read-out: Activity
Procedure, shortened: (§4)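 Single-dose NCI-60 test at 10 µM. Cells were grown in RPMI 1640 with 5% FBS and 2 mM L-glutamine, preincubated 24 h, with T0 plates TCA-fixed. Exposure was 48 h at 37 °C, 5% CO2. Cells were fixed with cold TCA (final 10%, 4 °C, 60 min), stained with SRB and read at 515 nm. Percent growth was taken relative to T0 and untreated control; negative values denote cell kill.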

SK-MEL-2 = test: Growth inhibition of human SK-MEL-2 cells assessed as cell growth at 10 uM after 48 hrs by sulforhodamine B assay; format: functional; conditions: SK-MEL-2, 48 h, read-out: Activity; procedure, shortened: as §3
A549 = test: Growth inhibition of human A549/ATCC cells after 48 hrs by sulforhodamine B assay; format: functional; conditions: A549, 48 h
Procedure, shortened: (§5)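 NCI-60 screen: cells in RPMI 1640 with 5% FBS and 2 mM glutamine, 5000–40,000 cells/well, preincubated 24 h. Five concentrations (10-fold dilutions; 100 to 0.001 µM) applied for 48 h at 37 °C. TCA fixation, SRB stain, absorbance at 515 nm. Time-zero plates included; GI50 where 100×(T−T0)/(C−T0)=50.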

A498 = test: Growth inhibition of human A498 cells assessed as cell growth at 10 uM after 48 hrs by sulforhodamine B assay; format: functional; conditions: A498, 48 h, read-out: Activity; procedure, shortened: as §1
SK-OV-3 [3] = test: Growth inhibition of human SKOV3 cells assessed as cell growth at 10 uM after 48 hrs by sulforhodamine B assay; format: functional; conditions: SK-OV-3, 48 h, read-out: Activity; procedure, shortened: as §4
SK-OV-3 [4] = test: Growth inhibition of human SKOV3 cells after 48 hrs by sulforhodamine B assay; format: functional; conditions: SK-OV-3, 48 h
Procedure, shortened: (§6)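 NCI-60 five-dose screen. Cells were grown in RPMI 1640 with 5% FBS and 2 mM L-glutamine, plated at 5000–40,000 cells/well and incubated 24 h before dosing, with T0 plates TCA-fixed. DMSO stocks were diluted to doses of […] and exposed 48 h at 37 °C, 5% CO2. Cells were fixed with cold TCA (final 10%, 60 min, 4 °C), stained with 0.4% SRB in 1% acetic acid for 10 min, solubilized in 10 mM trizma base and read at 515 nm. GI50 is where 100×(T−T0)/(C−T0)=50.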

MDA-MB-435 = test: Growth inhibition of human MDA-MB-435 cells after 48 hrs by sulforhodamine B assay; format: functional; conditions: MDA-MB-435, 48 h; procedure, shortened: as §2
UO-31 = test: Growth inhibition of human UO31 cells assessed as cell growth at 10 uM after 48 hrs by sulforhodamine B assay; format: functional; conditions: UO-31, 48 h, read-out: Activity; procedure, shortened: as §4
HL-60(TB) = test: Growth inhibition of human HL-60(TB) cells after 48 hrs by sulforhodamine B assay; format: functional; conditions: HL-60, 48 h
Procedure, shortened: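 HL-60(TB) cells (suspension) grown in RPMI 1640 with 5% FBS and 2 mM L-glutamine. They were plated and preincubated for 24 h, with T0 plates fixed at that point. Drug was given at five 10-fold dilutions for 48 h at 37 °C. Settled cells were fixed with TCA (16% final), stained with 0.4% SRB in 1% acetic acid and read at 515 nm. GI50 was taken where 100×(T−T0)/(C−T0)=50.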

UACC-257 [5] = test: Growth inhibition of human UACC257 cells after 48 hrs by sulforhodamine B assay; format: functional; conditions: UACC-257, 48 h; procedure, shortened: as §6
RPMI-8226 = test: Growth inhibition of human RPMI8226 cells assessed as cell growth at 10 uM after 48 hrs by sulforhodamine B assay; format: functional; conditions: RPMI-8226, 48 h, read-out: Activity
Procedure, shortened: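 Single 10 µM dose applied to suspension cells in RPMI 1640 with 5% FBS and 2 mM L-glutamine for 48 h at 37 °C. Settled cells were fixed with 80% TCA (16% final), stained with SRB, and read at 515 nm. Percent growth was calculated against time-zero and untreated control optical densities.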

MDA-MB-231 = test: Antiproliferative activity against human MDA-MB-231 cells by MTT assay; format: functional, cell-based
Procedure, shortened: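 Cells plated at 8 × 10^3/well (MDA-MB-231) or 10^4/well (MCF7) in 96-well plates. Compounds fed in media with 5% FBS (MDA-MB-231) or 1% FBS (MCF7). MTT read-out of viable cells.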

ACHN = test: Growth inhibition of human ACHN cells after 48 hrs by sulforhodamine B assay; format: functional; procedure, shortened: as §5
M14 = test: Growth inhibition of human M14 cells assessed as cell growth at 10 uM after 48 hrs by sulforhodamine B assay; format: functional; conditions: M14, 48 h, read-out: Activity; procedure, shortened: as §1
NCI-H522 = test: Growth inhibition of human NCI-H522 cells assessed as cell growth at 10 uM after 48 hrs by sulforhodamine B assay; format: functional; conditions: NCI-H522, 48 h, read-out: Activity; procedure, shortened: as §3
KM12 = test: Growth inhibition of human KM12 cells assessed as cell growth at 10 uM after 48 hrs by sulforhodamine B assay; format: functional; conditions: KM12, 48 h, read-out: Activity; procedure, shortened: as §1
HCT-15 = test: Growth inhibition of human HCT15 cells after 48 hrs by sulforhodamine B assay; format: functional; conditions: HCT-15, 48 h; procedure, shortened: as §5
PC-3 = test: Growth inhibition of human PC3 cells assessed as cell growth at 10 uM after 48 hrs by sulforhodamine B assay; format: functional; conditions: PC-3, 48 h, read-out: Activity; procedure, shortened: as §3

Compound	growth at 10 µM [1] [%]	GI50 (Malme-3M) [µM]	growth at 10 µM (OVCAR-4) [%]	growth at 10 µM (UACC-257 [2]) [%]	growth at 10 µM (SK-MEL-2) [%]	GI50 (A549) [µM]	growth at 10 µM (A498) [%]	growth at 10 µM (SK-OV-3 [3]) [%]	GI50 (SK-OV-3 [4]) [µM]	GI50 (MDA-MB-435) [µM]	growth at 10 µM (UO-31) [%]	GI50 (HL-60(TB)) [µM]	GI50 (UACC-257 [5]) [µM]	growth at 10 µM (RPMI-8226) [%]	IC50 (MDA-MB-231) [µM]	GI50 (ACHN) [µM]	growth at 10 µM (M14) [%]	growth at 10 µM (NCI-H522) [%]	growth at 10 µM (KM12) [%]	GI50 (HCT-15) [µM]	further results
CC(C)=CCC/C(C)=C/CC/C(C)=C/CC[C@]1(C)CCc2c3c(cc(C)c2O1)OCN(CCCCCCCCO)C3	-53.4	7.15	-98.9	99	-52	0.616	117	-56.9	2.24	1.16	-91.5	1.03	0.656	-23.2	11.7	2.16	-94.7	-81.6	-88.1	3	–
CC(C)=CCC/C(C)=C/CC/C(C)=C/CC[C@]1(C)CCc2c3c(c(C)c(C)c2O1)OCN(CCCCO)C3	108	> 10	77.5	112	95.8	3.3	116	76.9	5.41	4.68	50.7	3.86	1.73	91.9	13.8	> 10	65.4	86.7	27.3	4.8	growth at 10 µM (PC-3): 71.8%
CC(C)=CCC/C(C)=C/CC/C(C)=C/CC[C@]1(C)CCc2c3c(cc(C)c2O1)OCN(C1CCN(Cc2ccccc2)CC1)C3	78	2.13	59	93	109	1.57	63.2	109	1.93	1.2	57.8	0.349	2.24	14.6	–	1.88	50.1	-24.9	-44	4.03	growth at 10 µM (PC-3): 33.2%
CC(C)=CCC/C(C)=C/CC/C(C)=C/CC[C@]1(C)CCc2c3c(c(C)c(C)c2O1)OCN(CCCCCCO)C3	–	2.78	3.51	104	91.8	3.09	111	13.4	2.57	2.95	42.7	3.58	3.45	82.4	> 10	2.75	26	68.3	7.87	2.69	growth at 10 µM (PC-3): 51%
